This is a sample that favours compounds with a hit; in the whole collection about 1.9% have one here.
HCV NS3 hel inh = inhibitors of Hepatitis C virus NS3 helicase; 0.56% of 290,000 active; NS3 helicase DNA unwinding, Cy5 molecular beacon fluorescence; inhibition, % at 10.9 µM;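 active = inhibition above the mean of all tested compounds plus 3 SD, set per campaign, cut at about 35% in these data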
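test system = hepatitis C virus NS3 helicase domain fragment enzyme | reagent = annealed dual-labelled DNA beacon duplex, ATP-started | times = 1 h at 25 °C | detection = Cy5 fluorescence, 0 and 60 min reads | read-out basis = percent inhibition from t60/t0 fluorescence ratio | control set = DMSO and thioflavine S | replication = one well per compound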
pCIP destab = compounds decreasing mouse p/CIP protein stability; F442A p/CIP-EGFP cells, EGFP fluorescence, 16 h; AID 1984; Q05BA5; 0.01% of 290,000 active; decrease of EGFP signal, % at 10 µM;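 active = EGFP signal decrease of at least 30% at 10 µM or well 3 SD below plate mean, unless failing retest; inactive = the rest, including hits failing retest or dose response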
Target sequence (Q05BA5 1-1403): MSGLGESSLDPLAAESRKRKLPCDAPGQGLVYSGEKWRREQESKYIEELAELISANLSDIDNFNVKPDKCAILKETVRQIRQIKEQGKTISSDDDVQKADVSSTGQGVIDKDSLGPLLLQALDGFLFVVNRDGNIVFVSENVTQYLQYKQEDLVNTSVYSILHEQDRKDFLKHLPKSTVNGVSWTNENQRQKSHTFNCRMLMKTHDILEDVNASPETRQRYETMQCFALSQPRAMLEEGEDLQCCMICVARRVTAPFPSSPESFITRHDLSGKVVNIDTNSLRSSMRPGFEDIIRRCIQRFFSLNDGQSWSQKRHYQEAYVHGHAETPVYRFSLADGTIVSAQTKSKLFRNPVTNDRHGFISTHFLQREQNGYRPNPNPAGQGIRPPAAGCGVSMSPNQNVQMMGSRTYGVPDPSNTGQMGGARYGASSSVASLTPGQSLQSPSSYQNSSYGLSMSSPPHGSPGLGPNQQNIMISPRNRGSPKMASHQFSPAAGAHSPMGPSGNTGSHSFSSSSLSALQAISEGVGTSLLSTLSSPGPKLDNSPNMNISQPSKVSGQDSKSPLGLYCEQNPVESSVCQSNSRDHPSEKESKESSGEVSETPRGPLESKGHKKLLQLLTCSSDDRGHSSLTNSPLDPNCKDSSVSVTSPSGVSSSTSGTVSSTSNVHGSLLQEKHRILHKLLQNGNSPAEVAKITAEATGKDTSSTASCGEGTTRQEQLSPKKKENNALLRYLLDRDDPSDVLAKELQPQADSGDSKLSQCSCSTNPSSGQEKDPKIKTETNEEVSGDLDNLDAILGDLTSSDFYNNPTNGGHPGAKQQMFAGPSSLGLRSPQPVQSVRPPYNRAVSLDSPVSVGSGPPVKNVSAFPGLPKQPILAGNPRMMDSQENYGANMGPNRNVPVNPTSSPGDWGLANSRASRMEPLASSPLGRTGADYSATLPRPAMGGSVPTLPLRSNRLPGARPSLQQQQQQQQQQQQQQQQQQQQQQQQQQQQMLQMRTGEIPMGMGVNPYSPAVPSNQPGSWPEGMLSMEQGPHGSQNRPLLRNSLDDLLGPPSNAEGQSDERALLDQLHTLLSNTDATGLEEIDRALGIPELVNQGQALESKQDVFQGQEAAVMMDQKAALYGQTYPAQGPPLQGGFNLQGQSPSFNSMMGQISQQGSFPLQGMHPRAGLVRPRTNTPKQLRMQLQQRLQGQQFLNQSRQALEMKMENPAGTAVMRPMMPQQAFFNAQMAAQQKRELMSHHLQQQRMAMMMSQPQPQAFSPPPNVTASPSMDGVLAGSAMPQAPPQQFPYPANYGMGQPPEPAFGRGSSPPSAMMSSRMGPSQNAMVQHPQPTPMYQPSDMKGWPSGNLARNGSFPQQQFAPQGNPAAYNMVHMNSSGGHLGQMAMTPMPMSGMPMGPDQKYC
DNA FID counter = displaces DNA intercalator in HCV helicase counter-screen; DNA fluorescent intercalator displacement, fluorescence; inhibition, % at 7.9 µM; 0.17% of 290,000 active; in the data active = inhibition above about 37%;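 note: higher means more ethidium bromide displaced from hairpin DNA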
HCV core dimer = HCV core protein dimerization inhibition. 0.33% of 300,000 active. AID 1899. TR-FRET GST/Flag-core106 dimerization, 1536-well. inhibition, % at 5 µM;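 active = inhibition above the mean of all tested compounds plus 3 SD, set per screening campaign, cut at about 45% in these data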
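System: GST-tagged and Flag-tagged HCV core protein residues 1-106 / Input: core106 proteins, GST 13.5 nM and Flag 17 nM / Buffer or medium: KF-containing HEPES buffer, pH 7.45, DTT, CHAPS, BSA / Probe or stimulus: Eu-anti-GST and XL665-anti-Flag labelled anti-tag antibodies / Schedule: 4 h, 22.5 °C incubation / Technique: TR-FRET 671 and 617 nm emission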
GPR7 antag = human neuropeptides B/W receptor 1 antagonism; P48145; GPR7-expressing cells, fluorescence antagonist assay; inhibition, % at 4.4 µM; 1.1% of 290,000 active; in the data active = inhibition above about 16%, passing the limit was not always enough;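 note: cells stimulated with the agonist NPW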
GPR7 antag conf = human GPR7 antagonism, confirmation assay; shares compounds with GPR7 antag; GPR7-expressing cells, calcium fluorescence antagonist mode; inhibition, % at 4.4 µM; 52% of 2,400 active; in the data active = inhibition above about 24%;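 note: stimulated with the GPR7 agonist NPW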
MCHR1 antagonist = counter-screen for GPR7 antagonists: antagonists of human MCHR1 | shares compounds with GPR7 antag | MCHR1-expressing cells, fluorescence antagonist assay | inhibition, % at 4.4 µM | 62% of 2,400 active; in the data active = inhibition above about 22%
Numbers stand for hits; 0 = inactive; - = not tested or not shown.

SMILES	HCV NS3 hel inh	pCIP destab	DNA FID counter	HCV core dimer	GPR7 antag	GPR7 antag conf	MCHR1 antagonist
CO/N=C/Cc1c([N+](=O)[O-])c(C)nn1C	0	0	0	0	27.7	0	0
Cc1ccc(C2C3=C(NCCN=C3c3ccccc3)C(=O)N2c2ccccc2)cc1 (configuration not stated)	0	0	0	0	-	-	0
O=C(c1cc(F)ccc1F)C1CCCN(Cc2cccn2-c2ccccn2)C1 (configuration not stated)	0	0	0	0	37	0	24
Cc1nnc(SCC(=O)Nc2cccc(Cl)c2)n1CC1CCCO1 (configuration not stated)	0	0	0	0	0	-	-
COc1ccc(S(=O)(=O)NNC(=O)C2COc3ccccc3O2)cc1[N+](=O)[O-] (configuration not stated)	-	-	-	0	-	-	-
CC(CNC(=O)CCC(=O)N1CCOc2ccc(Cl)cc21)c1ccccc1 (configuration not stated)	0	0	0	0	0	-	-
Cc1cc(C)nc(/N=C(\N)Nc2ccc(OCCC(C)C)cc2)n1	0	0	0	0	100	97	106
CC1(C)C2CCC1(CS(=O)(=O)NCc1ccc(C(F)(F)F)cc1)C(=O)C2 (configuration not stated)	0	0	0	0	0	-	-
Cc1ccc(NC(=S)NCc2ccc(Cl)cc2)c(C)c1	0	0	0	0	31	24	0
COc1ccc(Cn2nnnc2CN2CCC(c3nc4ccccc4s3)CC2)cc1	0	0	0	0	29	36	64
COc1ccc(N2C(=O)/C(=C3/C=CC=CN3C)SC2=S)cc1	0	0	0	0	24	0	0
C=CCOc1ccccc1C(=O)/C=C1/C(=O)Nc2ccccc21	0	0	0	0	37	59	82
Cn1cc(CN2CCCC(C(=O)c3cc(F)ccc3F)C2)c2ccccc21 (configuration not stated)	0	0	0	0	0	-	-
CCOc1ccc(CN(C)CC(O)COC(c2ccc(OC)cc2)c2ccc(OC)cc2)cc1 (configuration not stated)	0	0	0	0	31	33	45
Cc1cc(C2C(C#N)=C(N)Oc3n[nH]c(C)c32)c(C)s1 (configuration not stated)	0	0	0	0	0	-	-
O=C(Nc1ccccc1F)Nc1ccccc1F	0	0	0	0	0	-	-
O=C1CCN(S(=O)(=O)c2cccs2)c2ccc(C(F)(F)F)cc2N1	0	0	0	0	0	-	-
CCCC(=O)N(Cc1cc(=O)[nH]c2ccccc12)c1ccccc1C	0	0	0	0	0	-	-
COc1ccc(CCC(C)N2CCC(CO)(Cc3ccccc3)CC2)cc1 (configuration not stated)	0	0	0	0	0	-	-
Cc1ccc(C(=O)N2CCCCC2)cc1S(=O)(=O)N1CCCCCC1	0	0	0	0	21	25	0
Clc1ccc(CN(Cc2ccc(Cl)cc2)c2nn[nH]n2)cc1	0	0	0	0	26	25	0
Cc1ccccc1CS(=O)(=O)c1cn(CC(=O)N2CCOCC2)c2ccccc12	0	0	0	0	0	-	-
COc1ccc(-n2c(-c3ccc(Cl)cc3)c[n+]3c2CCc2ccccc2-3)cc1	0	0	0	0	31	33	35
COc1cc(NC(=O)CN(C)S(=O)(=O)c2ccc3c(c2)CC(C)N3C(C)=O)cc(OC)c1OC (configuration not stated)	0	0	0	0	0	-	-
Cc1ccccc1OCC(=O)N/N=C/c1ccco1	0	0	0	0	0	-	-
SMILES	HCV NS3 hel inh	pCIP destab	DNA FID counter	HCV core dimer	GPR7 antag	GPR7 antag conf	MCHR1 antagonist
CCN(CC)CCCNC(=O)CCC(=O)Nc1ccc2nc(N3CCCCC3)cc(C)c2c1	0	0	0	0	0	-	-
COc1ccc(C2CC(c3ccccc3OC(C)=O)=NN2C(C)=O)cc1 (configuration not stated)	0	0	0	0	0	-	-
O=C(CN1C(=O)C2C3CC(C(Br)C3Br)C2C1=O)N1CCN(Cc2ccccc2)CC1 (configuration not stated)	0	0	0	0	29	41	0
O=C(Nc1ccc(Br)cc1)Nc1ccccc1F	0	0	0	0	28	59	65
COc1ccc(NC(=O)CC(=O)Nc2ccc(OC)cc2)cc1	-	-	-	0	-	-	-
Cc1ccc(S(=O)(=O)N2CCCN(c3nc4cc(C)ccc4cc3C#N)CC2)cc1	0	0	0	0	0	-	-
COc1ccc(-n2c(SCCC#N)nnc2-c2cc(Cl)ccc2OC)cc1Cl	0	-	0	0	24	40	46
CC(=O)Nc1ccc(C(=O)N/N=C/c2ccc(F)cc2)cc1	0	0	0	0	0	-	-
CCOc1cccc(CNCCO)c1OCc1ccc(Cl)cc1Cl	0	0	0	0	0	-	-
COc1ccc(-c2cc3c(=O)n(CC(=O)NC4CCN(Cc5ccccc5)CC4)ncn3n2)cc1	0	0	0	0	0	-	-
Cc1ccccc1NC(=S)N(Cc1ccccc1)Cc1cccs1	0	0	0	0	0	-	-
O=C(CNC(=O)c1ccco1)OCc1c(F)cccc1Cl	0	0	0	0	25	0	0
CN(C)C(=S)Nc1cccc(-c2n[nH]c(=S)o2)c1	0	0	0	0	0	-	-
Cc1ccc(C(=O)/C=C/NNC(=O)c2ccccc2O)cc1	0	0	0	0	0	-	-
O=C(C1COc2ccccc2O1)N1CCc2ccccc2C1 (configuration not stated)	0	0	0	0	21.2	0	35.4
O=C(Nc1ccc([N+](=O)[O-])cc1)Nc1ccc(OC(F)F)c(Cl)c1	0	0	0	0	23	72	75
CCCCc1ncc(CN2CCC(CC3CCCCO3)(C(=O)OCC)CC2)[nH]1 (configuration not stated)	0	0	0	0	0	-	-
CCN(c1ccccc1)S(=O)(=O)c1cc(C(=O)Nc2cccc(Cl)c2)ccc1F	0	0	0	0	26	0	51
Cc1nn(C)c(C)c1N1C(=O)c2cccc3c(N)ccc(c23)C1=O	0	0	0	0	22	26	38
O=C(Nc1ccc(Cl)c(Cl)c1)c1ccc2c(c1)OCO2	0	0	0	0	27	0	32
CCc1ccccc1NC(=O)COc1ccc(C(=S)N2CCCC2)cc1	0	0	0	0	23	0	0
CC(CCn1cccn1)NC(=O)c1cc(COc2ccc(F)cc2Cl)on1 (configuration not stated)	0	0	0	0	34	0	0
